The structures appear in SMILES notation. Active and inactive are the calls of the source. No cut-off for these calls is given here.

The subject of data set [1] is PC-12. In words: Effect on cell morphology in rat PC12 cells at 1 to 10 uM incubated for 4 days in absence of NGF. The data set is classed as functional, cell-based. In outline: (§1)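 PC12 cells seeded at 8 × 10^3 cells/cm2 in DMEM + 10% HS, 5% FBS, penicillin/streptomycin, 37 °C, 5% CO2, 24 h. Medium then switched to DMEM + 2% HS, 1% FBS and test samples added without NGF. After 4 days, cells fixed in 4% paraformaldehyde−PBS, stained with methylene blue, and morphology examined by phase-contrast microscopy. Triplicate wells.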

The subject of data set [2] is PC-12. Nature of the data set: Potentiation of NGF-induced neurite outgrowth-promotion in rat PC12 cells at 1 uM incubated for 4 days in presence of 0.5 ng/mL NGF. In kind it is functional, cell-based.
Data set [3] deals with PC-12. In words: Potentiation of NGF-induced neurite outgrowth-promotion in rat PC12 cells at 10 uM incubated for 4 days in presence of 0.5 ng/mL NGF. The data set is classed as functional, cell-based.
Data set [4] concerns PC-12. In words: Toxicity in NGF-stimulated rat PC12 cells at > 30 uM incubated for 4 days in presence of 0.5 ng/mL NGF. In kind it is cell-based. Particulars: pc-12, 96 h. In outline: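 PC12 cells grown 24 h in DMEM + 10% HS/5% FBS, then exposed for 4 days to test samples with 0.5 ng/mL NGF in DMEM + 2% HS/1% FBS. After fixing in 4% paraformaldehyde−PBS and methylene blue staining, cells were examined under phase-contrast microscopy.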

The test system of data set [5] is PC-12. In words: Potentiation of NGF-induced neurite outgrowth-promotion in rat PC12 cells assessed as increase in neurite length at 10 uM incubated for 4 days in presence of 0.5 ng/mL NGF (reference value: 21.1 micrometer). In kind it is functional.
In data set [6] the test system is PC-12. Nature of the data set: Potentiation of NGF-induced neurite outgrowth-promotion in rat PC12 cells assessed as increase in neurite length at 1 uM incubated for 4 days in presence of 0.5 ng/mL NGF (reference value: 21.1 micrometer). In kind it is functional.
Data set [7] deals with PC-12. In words: Potentiation of NGF-induced neurite outgrowth-promotion in rat PC12 cells assessed as increase in neurite length at 1 to 30 uM incubated for 4 days in presence of 0.5 ng/mL NGF (reference value: 21.1 micrometer). The data set is classed as functional, cell-based.
The subject of data set [8] is PC-12. In words: Potentiation of NGF-induced neurite outgrowth-promotion in rat PC12 cells assessed as increase in neurite length at 30 uM incubated for 4 days in presence of 0.5 ng/mL NGF (reference value: 21.1 micrometer). In kind it is functional.
Data set [9] concerns PC-12. Nature of the data set: Effect on cell morphology in rat PC12 cells at 1 to 30 uM incubated for 4 days in absence of NGF. The data set is classed as functional, cell-based. In outline: as §1
In data set [10] the test system is PC-12. Nature of the data set: Potentiation of NGF-induced neurite outgrowth-promotion in rat PC12 cells at 1 to 30 uM incubated for 4 days in presence of 0.5 ng/mL NGF. In kind it is functional, cell-based.

Regarding `CC1(C)CC[C@]2(CC[C@]3(C)C(=CC[C@@H]4[C@@]5(C)C[C@@H](O)[C@H](O)[C@@](C)(CO)[C@@H]5CC[C@]43C)[C@H]2O)C1`, in [1], the outcome was inactive. Besides, the outcome in [2] and in data set [3] was Active. Moreover, the Activity entry is “Toxic” in data set [4], 33.1 um in data set [5], 22.9 um in data set [6] and “Dose-dependent effect” in [7].

With `CC1(C)CC[C@]2(CC[C@]3(C)C(=CC[C@@H]4[C@@]5(C)C[C@@H](O)[C@H](OC(=O)/C=C/c6ccc(O)cc6)[C@@](C)(CO)[C@@H]5CC[C@]43C)[C@H]2O)C1` (relative stereo), the Activity is 41.9 um in data set [8]; “Dose-dependent effect” in [10]; 33.5 um in data set [5]; 27.6 um in data set [6]; “Dose-dependent effect” in data set [7]. Moreover, the outcome in data set [9] was inactive.

On to `CC1(C)CC[C@]2(CC[C@]3(C)C(=CC[C@@H]4[C@@]5(C)C[C@@H](O)[C@H](OC(=O)/C=C\c6ccc(O)cc6)[C@@](C)(CO)[C@@H]5CC[C@]43C)[C@H]2O)C1` (relative stereo), for which the Activity in data set [8] was 41.9 um; in [10], “Dose-dependent effect”; in [5], 33.5 um; in data set [6], 27.6 um; in data set [7], “Dose-dependent effect”. The result in data set [9] was inactive.

Regarding `COc1cc(/C=C/C(=O)O[C@H]2[C@H](O)C[C@@]3(C)[C@@H](CC[C@]4(C)[C@@H]3CC=C3[C@@H](O)[C@@]5(CCC(C)(C)C5)CC[C@]34C)[C@]2(C)CO)ccc1O` (relative stereo), the Activity is 55.1 um in data set [8]; “Dose-dependent effect” in [10]; 42 um in [5]; 32.1 um in data set [6]; “Dose-dependent effect” in [7]. In data set [9], the outcome was inactive.

Consider `COc1cc(/C=C\C(=O)O[C@H]2[C@H](O)C[C@@]3(C)[C@@H](CC[C@]4(C)[C@@H]3CC=C3[C@@H](O)[C@@]5(CCC(C)(C)C5)CC[C@]34C)[C@]2(C)CO)ccc1O` (relative stereo), for which the Activity was 55.1 um in [8]; “Dose-dependent effect” in data set [10]; 42 um in data set [5]; 32.1 um in data set [6]; “Dose-dependent effect” in data set [7]. In data set [9], the result was inactive.

The values are drawn from ChEMBL document CHEMBL2086243, “Spirocyclic nortriterpenoids with NGF-potentiating activity from the fruits of Leonurus heterophyllus” (J Nat Prod, 2012).
